From PMC2998183 (Journal of nuclear medicine : official publication, Society …, 2010)
Positions of bridges follow the written chain, without caps; N, C: chain ends. Non-standard residues stand in square brackets, D forms with d. No end group written: not given here. *: point of attachment. DOTA = O=C(O)CN1CCN(CC(=O)O)CCN(CC(=O)*)CCN(CC(=O)O)CC1; Nle = CCCC[C@H](N)C(=O)O

Assays:
B16/F1 melanoma cells [1] = experiment: Cellular efflux in B16/F1 melanoma cells; format: cell-based; conditions: 2 h after incubating cells in culture medium
Outline: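 B16/F1 cells were loaded with ¹¹¹In-labelled test compound for 2 h at 25°C, then given 2 ice-cold PBS rinses to remove non-specifically bound activity. Radioactivity released into the culture medium was monitored. At 20, 40, 60, 90 and 120 min, cell-surface and intracellular radioactivity were collected separately and gamma-counted.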

[2] = Urinary metabolites by RP-HPLC; format: in vivo, mouse; conditions: urine, 2 h post-injection
Outline: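 A C57 mouse bearing a B16/F1 flank tumour (1×10⁶ cells s.c., 10 days) received 37 MBq (1 mCi) ¹¹¹In-labelled test compound via the tail vein. It was euthanized at 2 h and urine collected. Urine was centrifuged at 16,000g for 5 min, and aliquots were analysed by RP-HPLC using a 20-min 18–28% acetonitrile/20 mM HCl gradient.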

B16/F1 melanoma cells [3] = experiment: Cellular internalization in B16/F1 melanoma cells; format: cell-based; conditions: 25°C
Outline: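 B16/F1 cells, washed twice in binding medium (DMEM, 25 mM HEPES pH 7.4, 0.2% BSA, 0.3 mM 1,10-phenanthroline), incubated at 25°C for 20, 40, 60, 90 and 120 min (n=3) with ~200,000 cpm HPLC-purified ¹¹¹In-labelled test compound. Cells rinsed in ice-cold 0.2% BSA/0.01 M PBS pH 7.4. Membrane-bound activity stripped with 40 mM sodium acetate pH 4.5, 0.9% NaCl, 0.2% BSA. Internalized activity recovered by 1 N NaOH lysis (5 min). Both fractions gamma-counted.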

[4] = In vitro serum stability in mouse serum monitored by RP-HPLC; format: in vitro ADME; conditions: 37 °C, 24 h
Outline: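 Test compound was labelled with ¹¹¹In in 0.5 M NH₄OAc pH 4.5 at 75°C for 45 min, and unbound ¹¹¹In was scavenged with EDTA. It was purified by C-18 RP-HPLC (20-min 18–28% acetonitrile gradient in 20 mM HCl). The purified label was incubated in mouse serum at 37°C for 24 h, with degradation monitored by RP-HPLC.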

[5] = Biodistribution in B16/F1 melanoma-bearing C57 mice; format: in vivo, mouse; conditions: female, C57, mouse, urine, iv, 0.037 MBq, total radioactivity, percent injected dose, 0.5 h post-injection
[6] = tested on: B16/F1 melanoma-bearing C57 mice; experiment: as above; format: in vivo, mouse
MC1 receptor = conditions: cited from earlier work
[7] = target: melanocortin-1 (MC1) receptor (Mus musculus, UniProt Q01727); conditions: read-out: MC1 receptor binding affinity; B16/F1 cells; ref [17], [21]; cited from earlier work
[8] = tested on: B16/F1 melanoma-bearing C57 mice; conditions: mouse, in vivo, 4 h; cited from earlier work

Chain of melanocortin-1 (MC1) receptor (Q01727 whole entry): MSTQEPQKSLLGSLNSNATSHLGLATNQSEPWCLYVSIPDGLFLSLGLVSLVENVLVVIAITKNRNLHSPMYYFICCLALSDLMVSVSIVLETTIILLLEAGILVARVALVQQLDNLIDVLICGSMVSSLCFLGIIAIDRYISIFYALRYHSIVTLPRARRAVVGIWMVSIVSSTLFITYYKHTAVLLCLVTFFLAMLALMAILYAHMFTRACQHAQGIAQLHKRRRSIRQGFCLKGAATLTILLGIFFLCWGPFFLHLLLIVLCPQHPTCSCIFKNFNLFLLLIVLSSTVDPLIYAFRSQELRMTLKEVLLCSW

In the case of CCCC[C@H](NC(=O)CN1CCN(CC(=O)O)CCN(CC(=O)O)CCN(CC(=O)O)CC1)C(=O)N[C@H]1CC(=O)NCCCC[C@@H](C(N)=O)NC(=O)[C@H](Cc2c[nH]c3ccccc23)NC(=O)[C@H](CCCNC(=N)N)NC(=O)[C@@H](Cc2ccccc2)NC(=O)[C@H](Cc2c[nH]cn2)NC1=O [^111In-DOTA-Nle-CycMSHhex, metal not drawn], the “Internalized activity remained inside the cells” value (B16/F1 melanoma cells [1]) is reported as 89.5±1.9%, the “Urinary metabolite analysis by RP-HPLC” value [2] is reported as “remained intact” and the “Cellular uptake activity internalized” value (B16/F1 melanoma cells [3]; 20 min post incubation) is reported as 72.9±3.5%. For the same molecule, the “Cellular uptake activity internalized” value (B16/F1 melanoma cells [3]; 120 min post incubation) was 88.3±0.7%, the “Stability in mouse serum” value [4] was “stable” and the dose excreted at 0.5 h [5] was 57 ± 3.91%. The “Tumor uptake with NDP-MSH co-injection as percent of tumor uptake without” value ([6]; 10 μg non-radiolabeled NDP-MSH co-injection, 2 h) was 4.2%, the “Reduction of kidney uptake value by L-lysine co-injection” value ([6]; 2 h post-injection) was 30% and the “Renal uptake value as percent of that of ^111In-DOTA-GlyGlu-CycMSH” value ([6]; 2 h post-injection) was 72.8%. The “Tumor uptake value, times that of ^111In-DOTA-GlyGlu-CycMSH” value ([6]; 2 h post-injection) was 1.86 times, the “Tumor uptake value, times that of ^111In-DOTA-Re(Arg^11)CCMSH” value ([6]; 2 h post-injection) was 1.12 times and the “Renal uptake value as percent of that of ^111In-DOTA-GlyGlu-CycMSH” value ([6]; 4 h post-injection) was 82.4%. For the same molecule, the “Tumor uptake value, times that of ^111In-DOTA-Re(Arg^11)CCMSH” value ([6]; 4 h post-injection) was 0.98 times, the “Tumor uptake value, times that of ^111In-DOTA-Re(Arg^11)CCMSH” value ([6]; 24 h post-injection) was 1.29 times and the “Percent of tumor activity at 2 h post-injection remaining in tumors at 24 h” value ([6]; 24 h vs 2 h post-injection) was 54.3%.
In the case of “Ac-Nle-c[Asp-His-DPhe-Arg-Trp-Lys(CONH2)] [MT-II]”, the “MC1 receptor binding affinity compared with native α-MSH peptide” value (MC1 receptor; ref [27], [28]) is given as “higher MC1 receptor binding affinity” and the “MC1 receptor dissociation rate compared with native α-MSH peptide” value (MC1 receptor; ref [27], [28]) is given as “slower MC1 receptor dissociation rate”.
In the case of “DOTA-Gly-Glu-c[Lys-Nle-Glu-His-DPhe-Arg-Trp-Gly-Arg-Pro-Val-Asp] ({DOTA}-GEK[Nle]EH[dF]RWGRPVD; lactam 3-14; not fully specified) [DOTA-GlyGlu-CycMSH]”, the IC50 [7] is listed as 0.9 nM.
In the case of “[Ac-Nle^4,Asp^5,D-Phe^7,Lys^11(pz-^99mTc(CO)3)]α-MSH4–11”, the Melanoma uptake [8] is given as 4.24 ± 0.94 %ID/g.
In the case of [Nle^4, D-Phe^7]- α-MSH [NDP-MSH], the “Affinity for the MC1 receptor present on the melanoma cells” value (MC1 receptor; stated without reference) is listed as “picomolar”.
For “^99mTc(CO)3-pz-βAla-Nle-cyclo[Asp-His-D-Phe-Arg-Trp-Lys]-NH2”, the Kidneys uptake [8] is listed as 32.12 ± 1.57 %ID/g, the Liver uptake [8] is listed as 22.86 ± 1.17 %ID/g and the Melanoma uptake [8] is listed as 11.31 ± 1.81 %ID/g.
